ChEMBL document CHEMBL1123566, “Synthesis and cardiac electrophysiological activity of 2- and 3-[(substituted phenyl)alkyl]quinuclidines. Structure-activity relationships” (1987)
Several values for one entry are separate records, joined by “and”; a condition that tells them apart may be missing. Equal values may be shown once.

Key:
Canis familiaris [1] = species: Canis familiaris; assay: (§1) In vitro electrophysiological evaluation in canine cardiac occurred is 100.; format: functional; conditions: Canis lupus familiaris; Heart
Canis familiaris [2] = species: Canis familiaris; assay: In vitro electrophysiological evaluation in canine cardiac Purkinje fibres reported as % change for action potential duration at a concentration of 10 uM; format: functional, Canis lupus familiaris, Purkinje fiber
In short: (§2)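 Canine cardiac Purkinje fibres, intracellular microelectrode recording, paced at a basic cycle length of 1 s. APD95 and Vmax read simultaneously. Compound: 10 mM stock in deionized water, diluted into Tyrode's solution, tested over the stated concentration range. Each fibre used once as its own control. Result is % change from control, given at 10 µM or as the maximum with its concentration. M = <10% decrease or an increase in Vmax.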

Canis familiaris [3] = species: Canis familiaris; assay: In vitro electrophysiological evaluation in canine cardiac Purkinje fibres reported as percent change Vmax at 10 uM at concentration range of 5-100 uM; Minimal (<10% decrease or increase in Vmax).; format: functional; conditions: Canis lupus familiaris, Purkinje fiber
Canis familiaris [4] = species: Canis familiaris; assay: In vitro electrophysiological evaluation in canine cardiac Purkinje fibres reported as percent change Vmax at 10 uM at concentration range of 0.1-100 uM; Minimal (<10% decrease or increase in Vmax).; format: functional, organism-based; conditions: Canis lupus familiaris, Purkinje fiber; in short: as §2
Canis familiaris [5] = species: Canis familiaris; assay: In vitro electrophysiological evaluation in canine cardiac ventricular muscle reported as maximum % change for functional refractory period (FRP) at 0.1-100 uM concentration range; concentration at which it occurred is 100.; parameters: species or system Canis lupus familiaris, Muscle tissue
Canis familiaris [6] = species: Canis familiaris; assay: as §1; format: functional; conditions: Canis lupus familiaris; Heart; remark: listed apart in the source
Canis familiaris [7] = species: Canis familiaris; assay: In vitro electrophysiological evaluation in canine cardiac ventricular muscle reported as maximum % change for conduction time(CT) at 0.1-100 uM concentration range; Minimal (<10% decrease or increase in […]).; format: functional, Canis lupus familiaris, Muscle tissue
In short: (§3)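 Canine right ventricular/papillary muscle strips in oxygenated Tyrode's, extracellular extra-stimulus conduction-interval method. FRP and CT are read from conduction-interval curves before and during rising concentrations. Compound is a 10 mM aqueous stock diluted into Tyrode's. Each strip is used once as its own control. Readouts are percent change from control at 10 μM, plus the maximum change with its concentration.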

Canis familiaris [8] = species: Canis familiaris; assay: (§4) In vitro electrophysiological activity in canine cardiac occurred is 100.; format: functional, Canis lupus familiaris, Heart
Canis familiaris [9] = species: Canis familiaris; assay: In vitro electrophysiological evaluation in canine cardiac Purkinje fibres reported as maximum percent change Vmax concentration range of 0.1-100 uM; Minimal (<10% decrease or increase in Vmax).; format: functional; conditions: Canis lupus familiaris; Purkinje fiber; in short: as §2
Canis familiaris [10] = species: Canis familiaris; assay: In vitro electrophysiological evaluation in canine cardiac ventricular muscle reported as % change for the functional refractory period (FRP) at 10 uM at concentration range of 0.1-100 uM; parameters: species or system Canis lupus familiaris, Muscle tissue
In short: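 Canine right ventricle and papillary muscle strips in oxygenated Tyrode's solution, fitted with stimulating and recording electrodes. The extra-stimulus conduction-interval method was adapted for in vitro use. FRP and CT were read from a conduction-interval curve before and after various compound concentrations, and expressed as percent change from control. Compounds were taken from 10 mM deionized-water stock into Tyrode's. Each strip was used once as its own control.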

Canis familiaris [11] = species: Canis familiaris; assay: as §4; format: functional, Canis lupus familiaris, Heart; remark: listed apart in the source
Canis familiaris [12] = species: Canis familiaris; assay: In vitro electrophysiological evaluation in canine cardiac Purkinje fibres reported as % change for action potential duration at 10 uM at 1-30 uM concentration range; format: functional, Canis lupus familiaris, Purkinje fiber
In short: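 Canine cardiac Purkinje fibers, intracellular recording, paced at a basic cycle length of 1 s. APD95 and Vmax are recorded together across cumulative concentrations. Compound is a 10 mM aqueous stock diluted into Tyrode's solution. Each fiber is used once as its own control. Readouts are percent change from control at 10 μM, and the maximum change with the concentration where it occurred.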

Canis familiaris [13] = species: Canis familiaris; assay: In vitro electrophysiological evaluation in canine cardiac Purkinje fibres reported as percent change Vmax at 10 uM at concentration range of 1-30 uM; Minimal (<10% decrease or increase in Vmax).; format: functional; conditions: Canis lupus familiaris, Purkinje fiber
Canis familiaris [14] = assay: Effective dose administered intravenously to elicit Antiarrhythmic efficacy in anesthetized dogs was reported; Number of animals effective at that dose is 1.; format: functional, Canis lupus familiaris, Heart
In short: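 Dogs are anesthetized and the chest reopened. Stimulating and recording electrodes go on the myocardium. Reproducible PES-induced sustained VT or VF is confirmed first; SVT is ended by burst pacing and VF by DC countershock. Compound is given iv in 0.9% saline and inducibility retested. A dose counts as effective when SVT/VF cannot be reinduced in two of three animals.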

Canis familiaris [15] = species: Canis familiaris; assay: as §4; format: functional, Canis lupus familiaris, Heart; remark: listed apart in the source
Canis familiaris [16] = species: Canis familiaris; assay: as §1; format: functional; conditions: Canis lupus familiaris; Heart; remark: listed apart in the source
Canis familiaris [17] = species: Canis familiaris; assay: as §4; format: functional, Canis lupus familiaris, Heart; remark: listed apart in the source
Canis familiaris [18] = species: Canis familiaris; assay: In vitro electrophysiological evaluation in canine cardiac ventricular muscle reported as % change for conduction time(CT) at 10 uM at 0.1-100 uM concentration range; Minimal (<10% decrease or increase in […]).; format: functional, Canis lupus familiaris, Muscle tissue; in short: as §3

## CCN(CC)CC(=O)Nc1c(C)cccc1C [LIDOCAINE]
Canis familiaris [1]
  Vmax: -42%
Canis familiaris [2]
  APD95: -23%
Canis familiaris [3]
  Vmax: < 10%
Canis familiaris [4]
  Vmax: < 10%
Canis familiaris [5]
  FRP: 23% and 8% and 18%
Canis familiaris [6]
  Vmax: -11%
Canis familiaris [7]
  CT: <10%
Canis familiaris [8]
  APD95: -48%
Canis familiaris [9]
  Vmax: < 10%
Canis familiaris [10]
  FRP: 6% and 4% and 2%
Canis familiaris [11]
  APD95: -43%
Canis familiaris [12]
  APD95: -30%
Canis familiaris [13]
  Vmax: < 10%
Canis familiaris [14]
  Effective dose: 3 mg/kg
Canis familiaris [15]
  APD95: -33%
Canis familiaris [16]
  Vmax: -10%
Canis familiaris [17]
  APD95: -43%
Canis familiaris [18]
  CT: <10%
